Consider two compounds from ChEMBL document CHEMBL1151806, “Indolizidine, antiinfective and antiparasitic compounds from Prosopis glandulosa var. glandulosa” (J Nat Prod, 2009).

One assay relates to SK-OV-3. Put plainly: Cytotoxicity against human SKOV3 cells after 48 hrs by neutral red assay. The format is functional, cell-based. Conditions: SK-OV-3, 48 h. The method, boiled down: (§1)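 Cells seeded at 25,000/well, incubated 24 h, then exposed to samples for 48 h. Viable cells measured by Neutral Red uptake. IC50 from logarithmic plots of growth inhibition vs concentration. Doxorubicin positive control, DMSO vehicle control.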

In another assay the test system is Aspergillus fumigatus. In words: Antimicrobial activity against Aspergillus fumigatus ATCC 90906 by alamar blue assay. It counts as functional, organism-based. The conditions noted are these: Aspergillus fumigatus, ATCC 90906. The method, boiled down: (§2)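 Samples serially diluted in 20% DMSO/saline, tested in duplicate. Inocula set by OD630: C. albicans RPMI pH 4.5, 1·10^4 CFU/mL; C. neoformans Sabouraud dextrose, 1·10^5; MRSA cation-adjusted Mueller-Hinton pH 7.3, 5·10^5; M. intracellulare 7H9/OADC + 5% Alamar Blue pH 7.3, 2·10^6; A. fumigatus RPMI pH 7.3 + 5% Alamar Blue, 3·10^4.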
(Resazurin is reduced to fluorescent resorufin, in cell work by metabolically active cells.)

The test system of another assay is Cryptococcus neoformans. In words: Antimicrobial activity against Cryptococcus neoformans ATCC 90113 by NCCLS method. It counts as functional, organism-based. The method, boiled down:
as §2

Assay [1] is described as follows: Toxicity in RBC assessed as hemolysis. The format is cell-based. The conditions noted are these: Erythrocyte.
The test system of the next assay is Vero. In words: Cytotoxicity against african green monkey Vero cells after 48 hrs by neutral red assay. Conditions: Chlorocebus sabaeus, Vero, 48 h; read-out: IC50. The format is cell-based, Chlorocebus sabaeus. The method, boiled down: as §1
A further assay concerns BT-549. In words: Cytotoxicity against human BT549 cells after 48 hrs by neutral red assay. The format is functional, cell-based. Conditions: BT-549, 48 h. The method, boiled down: as §1
For a further assay, the system named is Candida albicans. Put plainly: Antimicrobial activity against Candida albicans ATCC 90028 by NCCLS method. It counts as functional, organism-based. Conditions: Candida albicans, ATCC 90028. The method, boiled down:
as §2

The next assay has as its system KB. Put plainly: Cytotoxicity against human KB cells after 48 hrs by neutral red assay. It counts as functional, cell-based. The method, boiled down:
as §1

Another assay relates to SK-MEL. In words: Cytotoxicity against human SK-MEL cells after 48 hrs by neutral red assay. The format is functional, cell-based. The method, boiled down: as §1
The test system of assay [2] is Plasmodium berghei. Put plainly: Antimalarial activity as reduced parasitaemia at day 17 against Plasmodium berghei NK65 infected Swiss Webster mice (Mus musculus) at 10 mg/kg/day intraperitoneal dose for 3 days. It counts as functional. Further details: scale not given: the % may be the effect or the level left. The method, boiled down: (§3)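 Peters 4-day suppressive test: male Swiss Webster mice (18–20 g) inoculated ip with 2·10^7 P. berghei NK-65 parasitized red cells. Compound in DMSO:PEG:water (1:3:6) given ip ~2 h post-infection, then once daily for 3 days (days 0–2). 5 mice/group; vehicle-treated control. Giemsa-stained tail blood smears read to day 28. % suppression = 100 − (treated/untreated parasitemia × 100). Cure = no parasitemia until day 28. Mice observed after each dose for signs of toxicity.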

The subject of assay [3] is Plasmodium berghei. Put plainly: Antimalarial activity as elimination of parasitaemia at day 28 against Plasmodium berghei NK65 infected Swiss Webster mice (Mus musculus) at 10 mg/kg/day intraperitoneal dose for 3 days. The format is functional, organism-based. The method, boiled down:
as §3

Assay [4] relates to Plasmodium berghei. In words: Antimalarial activity as reduced parasitaemia at day 10 against Plasmodium berghei NK65 infected Swiss Webster mice (Mus musculus) at 10 mg/kg/day intraperitoneal dose for 3 days. It counts as functional. Further details: scale not given: the % may be the effect or the level left. The method, boiled down:
as §3

Structures are written as SMILES. Values after ≈ are worked out from the molar mass of the structure shown. Active and inactive are the calls of the source.

For orientation: IC50 means the concentration at which inhibition is half-maximal. By MIC is commonly meant the smallest concentration in the dilution series that meets the test's criterion for growth inhibition. Regarding `C[C@@H]1[C@H](O)[C@@H](C)/C=C/C=C/C=C/C=C/C=C/C=C/C=C/[C@H](O[C@@H]2O[C@H](C)[C@@H](O)[C@H](N)[C@@H]2O)C[C@@H]2O[C@](O)(C[C@@H](O)C[C@@H](O)[C@H](O)CC[C@@H](O)C[C@@H](O)CC(=O)O[C@H]1C)C[C@H](O)[C@H]2C(=O)O` [AMPHOTERICIN B], the IC50 in the assay on SK-OV-3 is above 25 µg/mL; with Aspergillus fumigatus (read-out: IC50), 0.4 µg/mL (≈ 0.433 µM); in the assay on Cryptococcus neoformans, 0.45 µg/mL (≈ 0.487 µM); in assay [1], 3.9 µg/mL (≈ 4.22 µM); in the assay with Vero, 7.5 µg/mL (≈ 8.12 µM); in the assay on BT-549, 5.5 µg/mL (≈ 5.95 µM). For the same compound, the IC50 was 0.35 µg/mL (≈ 0.379 µM) in the assay on Candida albicans (read-out: IC50), above 25 µg/mL with KB and 5 µg/mL (≈ 5.41 µM) with SK-MEL. The MIC against Aspergillus fumigatus and with Candida albicans was 0.63 µg/mL (≈ 0.682 µM) each time.

As for `CCO[C@H]1O[C@@H]2O[C@@]3(C)CC[C@H]4[C@H](C)CC[C@@H]([C@H]1C)[C@@]24OO3` [ARTEMOTIL], the Activity with Plasmodium berghei [2] and in the assay with Plasmodium berghei [4] was 100% in each case. For the same compound, the result in the assay with Plasmodium berghei [3] was Active.
